Results as given in ChEMBL document CHEMBL1124407, “Synthesis of gastrin antagonists, analogues of the C-terminal tetrapeptide of gastrin, by introduction of a beta-homo residue” (J Med Chem, 1989).
Where a SMILES comes first, the peptide text is derived from it. [ ]: non-standard residue; d: D form. The star is where a group is joined. β3hF = N[C@H](CC(=O)O)Cc1ccccc1; Boc = CC(C)(C)OC(=O)*

Each compound was assayed on Rattus norvegicus (assay: Activity of compound on in vivo gastrin-induced acid secretion in rats; Agonist). Conditions: filed as agonist.
Assay type: functional, organism-based
Outline: (§1)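 Anesthetized rats; cumulative gastric pH recorded over time as the index of acid secretion. Peptides and (Leu15)-human gastrin I were given as intravenous bolus in 0.9% NaCl. Secreted H+ was taken from the difference between stimulated and basal traces. For inhibition, peptide in alkaline water was injected together with gastrin (usually 80 pmol) at various doses. Response was expressed as percent of the gastrin-alone H+ output.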

SMILES | ED50
CC(C)C[C@H](NC(=O)[C@H](Cc1c[nH]c2ccccc12)NC(=O)OC(C)(C)C)C(=O)N[C@@H](CC(=O)O)C(=O)N[C@@H](Cc1ccccc1)C(N)=O (Boc-WLDF-NH2) | Agonist

The compounds below were run against T1, Gastrin/cholecystokinin type B receptor (Rattus norvegicus) (UniProt P30553) (assay: Activity in vivo gastrin-induced acid secretion in rats). Conditions: not given.
T1 sequence (whole entry): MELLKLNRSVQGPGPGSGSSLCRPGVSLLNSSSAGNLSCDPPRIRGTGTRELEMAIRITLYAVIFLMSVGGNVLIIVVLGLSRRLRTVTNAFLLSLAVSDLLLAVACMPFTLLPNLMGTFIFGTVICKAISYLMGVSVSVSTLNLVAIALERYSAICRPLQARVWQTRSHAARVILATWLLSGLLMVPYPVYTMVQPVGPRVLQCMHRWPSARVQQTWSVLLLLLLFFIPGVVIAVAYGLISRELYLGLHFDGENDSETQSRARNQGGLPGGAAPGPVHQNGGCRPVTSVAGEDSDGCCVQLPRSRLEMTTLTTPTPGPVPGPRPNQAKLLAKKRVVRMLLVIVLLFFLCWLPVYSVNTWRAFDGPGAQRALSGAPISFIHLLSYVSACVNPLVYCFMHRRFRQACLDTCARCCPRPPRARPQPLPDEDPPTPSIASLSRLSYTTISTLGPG
Assay type: functional, organism-based
Outline: as §1

SMILES | ED50 [mg/kg]
CC(C)CC(CC(=O)NC(CC(=O)O)C(=O)NCCc1ccccc1)NC(=O)C(Cc1c[nH]c2ccccc12)NC(=O)OC(C)(C)C (stereo not drawn) | 0.5
CC(C)C[C@H](CC(=O)N[C@@H](CC(=O)O)C(=O)N[C@@H](Cc1ccccc1)C(N)=O)NC(=O)[C@@H](Cc1c[nH]c2ccccc12)NC(=O)OC(C)(C)C | 7.5
CC(C)CC(CC(=O)N[C@H](CC(=O)O)C(=O)N[C@H](Cc1ccccc1)C(N)=O)NC(=O)C(Cc1c[nH]c2ccccc12)NC(=O)OC(C)(C)C (stereo partly drawn) | 5
CC(C)C[C@H](NC(=O)[C@H](Cc1c[nH]c2ccccc12)NC(=O)OC(C)(C)C)C(=O)N[C@@H](CC(=O)O)C(=O)N[C@H](CC(N)=O)Cc1ccccc1 (Boc-WLD[β3hF]-NH2) | 7
CC(C)CC(CC(=O)N[C@H](CC(=O)O)C(=O)NCCc1ccccc1)NC(=O)C(Cc1c[nH]c2ccccc12)NC(=O)OC(C)(C)C (stereo partly drawn) | 0.8
CC(C)C[C@@H](CC(=O)N[C@@H](CC(=O)O)C(=O)N[C@@H](Cc1ccccc1)C(N)=O)NC(=O)[C@H](Cc1c[nH]c2ccccc12)NC(=O)OC(C)(C)C | 1.5

The remaining lines, values ahead:

ED50 [mg/kg] | SMILES
0.1 | CC(C)C[C@H](NC(=O)[C@H](Cc1c[nH]c2ccccc12)NC(=O)OC(C)(C)C)C(=O)N[C@H](CC(=O)O)CC(=O)N[C@@H](Cc1ccccc1)C(N)=O
0.5 | CC(C)C[C@H](NC(=O)[C@H](Cc1c[nH]c2ccccc12)NC(=O)OC(C)(C)C)C(=O)N[C@H](CC(=O)O)CC(=O)NCCc1ccccc1
2.5 | CC(C)CC(NC(=O)[C@@H](Cc1c[nH]c2ccccc12)NC(=O)OC(C)(C)C)C(=O)N[C@H](CC(=O)O)CC(=O)NC(Cc1ccccc1)C(N)=O (stereo in doubt)
1.5 | CC(C)CC(CC(=O)N[C@H](CC(=O)O)C(=O)NCc1ccccc1)NC(=O)C(Cc1c[nH]c2ccccc12)NC(=O)OC(C)(C)C (stereo partly drawn)
0.5 | CC(C)CC(CC(=O)NC(CC(=O)O)C(=O)NCc1ccccc1)NC(=O)C(Cc1c[nH]c2ccccc12)NC(=O)OC(C)(C)C (stereo not drawn)
5 | CC(C)C[C@@H](CC(=O)NC(CC(=O)O)C(=O)NCc1ccccc1)NC(=O)[C@@H](Cc1c[nH]c2ccccc12)NC(=O)OC(C)(C)C (stereo partly drawn)
1 | CC(C)CC(NC(=O)[C@@H](Cc1c[nH]c2ccccc12)NC(=O)OC(C)(C)C)C(=O)N[C@H](CC(=O)O)CC(=O)NCc1ccccc1 (stereo in doubt)
0.5 | CC(C)C[C@@H](CC(=O)NC(CC(=O)O)C(=O)NCCc1ccccc1)NC(=O)[C@@H](Cc1c[nH]c2ccccc12)NC(=O)OC(C)(C)C (stereo partly drawn)
2.5 | CC(C)CC(NC(=O)[C@@H](Cc1c[nH]c2ccccc12)NC(=O)OC(C)(C)C)C(=O)N[C@H](CC(=O)O)CC(=O)NCCc1ccccc1 (stereo in doubt)
0.2 | CC(C)C[C@H](NC(=O)[C@H](Cc1c[nH]c2ccccc12)NC(=O)OC(C)(C)C)C(=O)N[C@H](CC(=O)O)CC(=O)NCc1ccccc1
0.1 | CC(C)C[C@H](NC(=O)[C@H](Cc1c[nH]c2ccccc12)NC(=O)OC(C)(C)C)C(=O)N[C@H](CC(=O)O)CC(=O)N[C@H](Cc1ccccc1)C(N)=O
